The results in this text go back to ChEMBL document CHEMBL3091371, “Cytotoxic and antibacterial marfuraquinocins from the deep South China Sea-derived Streptomyces niveus SCSIO 3406” (J Nat Prod, 2013).

The subject of one experiment is MCF7. Nature of the experiment: Cytotoxicity against human MCF7 cells after 72 hrs by SRB assay. It is filed as functional, cell-based. The conditions noted are these: MCF7, 72 h. The method, boiled down:
(§1)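 Human tumour lines are tested by sulforhodamine B (SRB) staining. Cisplatin (DDP) is the positive control. IC50 is reported in μM as mean ± deviation.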
Background: In SRB staining, fixed cells bind dye roughly in proportion to their protein.

A further experiment relates to SF-268. Nature of the experiment: Cytotoxicity against human SF268 cells after 72 hrs by SRB assay. It is filed as functional, cell-based. The conditions noted are these: SF-268, 72 h. The method, boiled down:
as §1

For experiment [1], the system named is Staphylococcus epidermidis. Nature of the experiment: Antibacterial activity against methicillin-resistant Staphylococcus epidermidis clinical isolate shhs-E1 by broth microdilution method. The experiment is classed as functional. The method, boiled down: (§2)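 Broth microdilution; MIC read as the lowest concentration giving complete growth inhibition in microdilution wells by unaided eye. Clinical isolates from Shanghai Huashan Hospital. Ampicillin and kanamycin as antibacterial controls. Results in μg/mL.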

Experiment [2] relates to Staphylococcus aureus. Nature of the experiment: Antibacterial activity against Staphylococcus aureus ATCC 29213 by broth microdilution method. The experiment is classed as functional. In general terms: Broth dilution looks for growth in wells or tubes with falling amounts of substance.
In another experiment the test system is Micrococcus luteus. Nature of the experiment: Antibacterial activity against Micrococcus luteus by broth microdilution method. The experiment is classed as functional.
For a further experiment, the system named is NCI-H460. Nature of the experiment: Cytotoxicity against human NCI-H460 cells after 72 hrs by SRB assay. The experiment is classed as functional, cell-based. The conditions noted are these: NCI-H460, 72 h. The method, boiled down:
as §1

The test system of another experiment is HepG2. Nature of the experiment: Cytotoxicity against human HepG2 cells after 72 hrs by SRB assay. The conditions noted are these: HepG2, 72 h. It is filed as functional, cell-based. The method in brief:
as §1

The nature of experiment [3]: Antibacterial activity against Aeromonas hydrophila ATCC 7966 by broth microdilution method. The experiment is classed as functional, Aeromonas hydrophila subsp. hydrophila ATCC 7966.
In experiment [4] the test system is Staphylococcus aureus. Nature of the experiment: Antibacterial activity against methicillin-resistant Staphylococcus aureus clinical isolate shhs-A1 by broth microdilution method. The experiment is classed as functional. The method in brief: as §2
In another experiment the test system is Escherichia coli. Nature of the experiment: Antibacterial activity against Escherichia coli ATCC 25922 by broth microdilution method. It is filed as functional.
A further experiment relates to Acinetobacter baumannii. Nature of the experiment: Antibacterial activity against Acinetobacter baumannii ATCC 19606 by broth microdilution method. It is filed as functional.

≈ marks a conversion by molar mass, not a printed value. Where only a bound is given, the exact number is not on record here.

Broadly, the IC50 is the point on the concentration scale where inhibition reaches its midpoint. What is called MIC is the lowest concentration found to suppress growth. Low values mean greater potency, high ones weaker potency. `C=C1CCCC(C)(C)C1CC[C@]1(C)c2c(O)cc3c(c2O[C@@H]1C)C(=O)C=C(OC)C3=O` (some centres undefined): the IC50 in the experiment with MCF7 was 18.7 µM; in the experiment with SF-268, 27.9 µM; in the experiment with NCI-H460 it was 18.8 µM; in the experiment on HepG2, 18.5 µM. Also, the MIC was 32 µg/mL (≈ 75.4 µM) in [1]; 64 µg/mL (≈ 151 µM) in the experiment with Staphylococcus aureus [2]; above 128 µg/mL against Micrococcus luteus; 128 µg/mL (≈ 302 µM) in experiment [3]; above 128 µg/mL against Staphylococcus aureus [4]; 128 µg/mL (≈ 302 µM) in the experiment with Escherichia coli. This compound also displayed an MIC in the experiment with Acinetobacter baumannii above 128 µg/mL.

Take `C=C1CCCC(C)(C)C1CC[C@]1(C)c2c(O)cc3c(c2O[C@@H]1CO)C(=O)C=C(OC)C3=O` (some centres undefined): the IC50 in the experiment on MCF7 stood at 14.8 µM; in the experiment with SF-268 it was 18.3 µM; in the experiment on NCI-H460 it was 8.8 µM; in the experiment with HepG2, 15.5 µM. The MIC in experiment [1] was 8 µg/mL (≈ 18.2 µM); in the experiment with Staphylococcus aureus [2], 8 µg/mL (≈ 18.2 µM); in the experiment on Micrococcus luteus, above 128 µg/mL; in experiment [3], 128 µg/mL (≈ 291 µM); in the experiment with Staphylococcus aureus [4], above 128 µg/mL; against Escherichia coli, 128 µg/mL (≈ 291 µM). In addition, the MIC in the experiment on Acinetobacter baumannii was above 128 µg/mL.

For the compound `C=C1CCCC(C)(C)C1CC[C@@]1(C)c2c(O)cc3c(c2O[C@@H]1C)C(=O)C=C(OC)C3=O` (some centres undefined), the IC50 stood at 12.9 µM in the experiment on MCF7, 26.7 µM in the experiment with SF-268, 3.7 µM in the experiment with NCI-H460 and 17.5 µM in the experiment with HepG2. Also, the MIC was 64 µg/mL (≈ 151 µM) in experiment [1]; 8 µg/mL (≈ 18.8 µM) with Staphylococcus aureus [2]; above 128 µg/mL with Micrococcus luteus; 128 µg/mL (≈ 302 µM) in [3]; above 128 µg/mL against Staphylococcus aureus [4]; 128 µg/mL (≈ 302 µM) in the experiment with Escherichia coli. Besides, the MIC against Acinetobacter baumannii was above 128 µg/mL.

Consider `COc1cccc2nc3c(OC/C=C(\C)CCC=C(C)C)cccc3nc12`, for which the IC50 in the experiment on MCF7 was 21.9 µM; with SF-268, 30.4 µM; in the experiment on NCI-H460, above 100 µM; with HepG2 it was 52.7 µM. Besides, the MIC in [1] is 128 µg/mL (≈ 353 µM); against Staphylococcus aureus [2], 128 µg/mL (≈ 353 µM); in the experiment on Micrococcus luteus it was above 128 µg/mL; in [3] it was 128 µg/mL (≈ 353 µM); against Staphylococcus aureus [4] it was above 128 µg/mL; against Escherichia coli, 128 µg/mL (≈ 353 µM). In the experiment on Acinetobacter baumannii, this compound showed an MIC above 128 µg/mL.

Consider `CC1(C)S[C@@H]2[C@H](NC(=O)[C@H](N)c3ccccc3)C(=O)N2[C@H]1C(=O)O` [AMPICILLIN], for which the MIC in experiment [1] was 2 µg/mL (≈ 5.72 µM); against Staphylococcus aureus [2], 0.5 µg/mL (≈ 1.43 µM); against Micrococcus luteus it was 2 µg/mL (≈ 5.72 µM); in experiment [3], 128 µg/mL (≈ 366 µM); with Staphylococcus aureus [4], above 128 µg/mL; in the experiment with Acinetobacter baumannii it was above 128 µg/mL.

`NC[C@H]1O[C@H](O[C@H]2[C@H](O)[C@@H](O[C@H]3O[C@H](CO)[C@@H](O)[C@H](N)[C@H]3O)[C@H](N)C[C@@H]2N)[C@H](O)[C@@H](O)[C@@H]1O` [KANAMYCIN]: the MIC in experiment [1] was 128 µg/mL (≈ 264 µM); against Staphylococcus aureus [2], 0.5 µg/mL (≈ 1.03 µM); against Micrococcus luteus, 0.5 µg/mL (≈ 1.03 µM); in [3], 0.5 µg/mL (≈ 1.03 µM); in the experiment on Staphylococcus aureus [4], 0.5 µg/mL (≈ 1.03 µM); in the experiment with Escherichia coli it was 0.5 µg/mL (≈ 1.03 µM). This compound also displayed an MIC in the experiment with Acinetobacter baumannii of 4 µg/mL (≈ 8.26 µM).

Regarding `CC(C)=CCC/C(C)=C/COc1cccc2nc3c(O)cccc3nc12`, the IC50 came out at 16.8 µM in the experiment with MCF7, 10.2 µM with SF-268, 68.9 µM with NCI-H460 and 22.3 µM in the experiment with HepG2. Moreover, the MIC in [1] was 128 µg/mL (≈ 367 µM); against Staphylococcus aureus [2], 128 µg/mL (≈ 367 µM); in the experiment on Micrococcus luteus, above 128 µg/mL; in experiment [3] it was 64 µg/mL (≈ 184 µM); in the experiment with Staphylococcus aureus [4] it was above 128 µg/mL; in the experiment with Escherichia coli, 128 µg/mL (≈ 367 µM). Further, the MIC in the experiment on Acinetobacter baumannii is above 128 µg/mL.

Take `C=C1CCCC(C)(C)C1CC[C@@]1(C)c2c(O)cc3c(c2O[C@@H]1CO)C(=O)C=C(OC)C3=O` (some centres undefined): the IC50 in the experiment with MCF7 was determined as 18.9 µM; with SF-268 it was 17.9 µM; in the experiment with NCI-H460 it was 4.4 µM; in the experiment on HepG2, 11.9 µM. Besides, the MIC in experiment [1] is 8 µg/mL (≈ 18.2 µM); against Staphylococcus aureus [2], 8 µg/mL (≈ 18.2 µM); against Micrococcus luteus it was above 128 µg/mL; in experiment [3] it was 128 µg/mL (≈ 291 µM); against Staphylococcus aureus [4] it was above 128 µg/mL; against Escherichia coli, 128 µg/mL (≈ 291 µM). Moreover, the MIC in the experiment with Acinetobacter baumannii is above 128 µg/mL.
